# Assay outcomes as filed in PubChem.
# BB579 growth dn – chemicals that inhibit yeast BB579 growth in restrictive medium (lifespan-shortening candidates). S. cerevisiae BB579 growth, OD615, 48 h. inhibition, % at 10 µM. 140,000 tested, 0.51% active;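 active means inhibition above a set limit, 3 SD over the mean compound inhibition, cut at about 44% in these data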
#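 controls = amphotericin B 10 µg/mL, positive | assay system = DeaD yeast strain BB579 | schedule = 48 h compound exposure at 30 °C after 4 h preincubation | detection = OD615 turbidity measurement | medium = restrictive CSMM-D medium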
# RAM inhibit – blocks the yeast RAM network; S. cerevisiae dse1pr::URA3 reporter, 5-FOA growth OD615, 2 d; analog-sensitive cbk1-as2 kinase mutant strain; inhibition, % at 50 µM; 190,000 tested, 1.8% active; AID 868;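 active means inhibition above a set limit, 3 SD over mean compound inhibition, cut at about 8.4% in these data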;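 further: 0% = DMSO-only wells with no growth and 100% = 10 µM 1-NA-PP1 full growth; inhibition rescues growth on 5-FOA so higher OD means more RAM inhibition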
# WT yeast gro inh – growth inhibition of WT yeast, mitochondrial fusion screen; mitochondrial fusion phenotypic screen, WT strain; inhibition, % at 10 µM; 190,000 tested, 2.1% active; AID 1362; in the data active means inhibition above about 58%; tested in S. cerevisiae
# Yeast life ext – yeast lifespan extension | S. cerevisiae growth with nicotinamide, OD615; deaD strain in restrictive glucose medium | inhibition of the nicotinamide effect, % at 10 µM | 130,000 tested, 0.68% active | AID 775;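 active means inhibition above a set limit, placed 3 SD over the median of all compounds, cut at about 26% in these data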;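 further: 0% = nicotinamide-treated wells and 100% = cells grown without nicotinamide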
#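 Material: Modified budding yeast, DeaD strain | Medium: Restrictive glucose medium | Probe or stimulus: 1.5 mM nicotinamide | Dosing: Single dose 10 µM compound, 0.25% DMSO | Times: 48 h at 30 °C | Technique: OD615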
# Cl transport mod – KCC2 (human) Cl- transport modulation; Q9H2X9; KCC2 cells, thallium flux FluoZin-2 fluorescence; B-score of Tl+ flux slope (higher = more flux/activation; lower = inhibition) at 10 µM; 190,000 tested, 2.2% active;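 active means thallium flux slope and its plate-corrected score both differing from the plate sample mean at a set confidence after two filtering rounds, in either direction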;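 further: slope of fluorescence scaled to starting intensity during 10 to 20 s after thallium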
# An asterisk follows results filed as active; nt = not tested or not shown. In the library only some 5.5% were active in any assay of this set; here they are far more common.
SMILES,BB579 growth dn,RAM inhibit,WT yeast gro inh,Yeast life ext,Cl transport mod
Cc1cccc(-n2ncc3c(N)ncnc32)c1,-35.5,1.1,-14.8,-7.8,-0.162
CCOc1ccccc1N1CCN(C(=S)NC(=O)C23CC4CC(CC(C4)C2)C3)CC1,-0.4,0.1,58.7*,0.9,4.75*
CCCn1c(O)c(N=NC(=O)c2ccco2)c2ccccc21,-1.7,0.9,45.7,-2.4,18.4*
COC(=O)c1nn(-c2ccc(OC)cc2)c(=O)cc1O,nt,0.7,2.5,nt,1.74
CCOC(=O)C1CCCN(c2ccc(NC(=O)c3snc4c(=O)[nH]c(C)nc34)cc2)C1 (configuration not stated),-18.0,9.8*,12.0,-6.7,-0.421
COc1ccccc1OCCNc1cc(N2CCCCC2)ccc1[N+](=O)[O-],-12.1,11.0*,11.4,-4.5,-0.0297
Cc1cc(Br)ccc1OCCCCN1CCC(C)CC1,-10.5,2.2,17.5,-4.0,0.826
C=CCn1c(SCC(=O)NCCOC)nnc1-c1cc2c(s1)CCC(CC)C2 (configuration not stated),-25.4,0.3,2.7,-2.7,-2.5
COc1ccccc1CNC(=S)NC1CCCCC1,nt,2.1,53.2,nt,-1.06
Cc1cccc(/C=C2\CCC(=C3SCCCS3)C2=O)c1,-40.6,9.4*,-2.9,-9.8,0.663
COc1cccc(-c2nc(-c3ccc4c(c3)-c3ccccc3S4(=O)=O)c(-c3ccccc3)[nH]2)c1OC,-8.6,9.2*,5.0,nt,0.982
Cc1ccc[n+](CC(=O)c2cc3ccccc3oc2=O)c1,-25.8,2.6,9.8,36.3*,-0.415
Clc1cc(Cl)cc(CSc2nnc(-c3sccc3-n3cccc3)o2)c1,-15.8,8.1,14.9,-1.9,nt
Cc1ccc(C)c(N2CCN(C(=O)c3cc4sccc4n3C)CC2)c1,-51.7,3.0,8.7,-25.5,-0.201
CC(/C=C1\SC(=S)N(NC(=O)c2ccc(O)cc2)C1=O)=C\c1ccccc1,-45.8,3.2,89.9*,-6.6,-1.5
COc1ccc(C2=CC(=O)C=CC2=O)cc1,nt,nt,nt,nt,-1.64
CCCCOn1c(C)c(C(=O)OCC)c2c3nonc3ccc21,nt,nt,nt,nt,-3.54*
Cc1ccc(C(=O)O/N=C/c2c(C(F)(F)F)nn(C)c2Sc2ccc(Cl)cc2)cc1,-73.3,9.6*,1.9,-1.4,0.36
Cc1ccc(C(=O)NN2C(=O)/C(=C/c3cccn3C)SC2=S)cc1,-11.2,2.6,-9.3,-1.4,-3.86
CCN(CC)S(=O)(=O)c1ccc(C(=O)Oc2cc(C)[nH]c(=O)c2[N+](=O)[O-])cc1,nt,1.2,2.7,nt,1.16
CCCCCCC1(C)NC(=S)N(c2ccccc2)N1 (configuration not stated),nt,-0.4,16.7,nt,-0.0721
COc1ccccc1NC(=S)NC1CCCCCC1,-16.4,0.0,58.7*,-3.9,0.291
C(=N\n1cnnc1)/c1cccc(Oc2ccccc2)c1,5.3,0.6,45.9,-12.2,-2.24
N/C(=N\OC(=O)CCCCCN1C(=O)c2ccccc2C1=O)c1ccccc1,-34.3,0.8,0.5,-4.5,nt
COc1ccc(/C=C2\C(=O)NCC(=O)N2Cc2ccccc2)cc1,-17.3,1.2,-9.5,-15.4,nt
SMILES,BB579 growth dn,RAM inhibit,WT yeast gro inh,Yeast life ext,Cl transport mod
CCOC(=O)CC(NC(=O)Cn1nnc(-c2ccccc2F)n1)c1ccc(OC)cc1 (configuration not stated),nt,9.7*,-5.7,nt,-2.52
CCn1nc(C)c(C(=O)Nc2cc(Oc3cc(C)cc(C)c3)cc([N+](=O)[O-])c2)c1C,-29.5,2.1,68.7*,-5.2,0.0105
CN1CCCN(Cc2nc(-c3cccc(C(F)(F)F)c3)no2)CC1,nt,0.0,11.5,nt,0.564
CCCOc1ccc(CSCCNC(=S)Nc2ccccc2)cc1,-25.0,1.2,67.0*,-1.2,1.15
Fc1ccccc1NC(=S)Nc1ccc(Br)cc1,-30.4,1.0,61.7*,-4.6,1.23
CCCCCCn1c(C)nc2c(c1=O)c1nc3ccccc3nc1n2/N=C/c1ccco1,-31.0,2.9,13.4,-10.1,-1.19
Cn1c(Oc2ccc(F)cc2)c(C=O)c2ccccc21,nt,1.4,-0.9,nt,-1.04
CC(C)(C)C(=O)[C@H]1[C@H](c2ccccc2)[C@@]2(N=C(c3ccccc3)OC2=O)C2c3ccccc3C=NN21 (some centres not stated),-64.4,3.7,49.3,11.0,-0.403
Cn1ccc(/C=N/N=C2/NC(=O)CS2)n1,nt,nt,nt,nt,1.07
